One data set addresses T1, Neutrophil elastase (Homo sapiens, UniProt P08246).
T1 sequence (P08246 whole entry): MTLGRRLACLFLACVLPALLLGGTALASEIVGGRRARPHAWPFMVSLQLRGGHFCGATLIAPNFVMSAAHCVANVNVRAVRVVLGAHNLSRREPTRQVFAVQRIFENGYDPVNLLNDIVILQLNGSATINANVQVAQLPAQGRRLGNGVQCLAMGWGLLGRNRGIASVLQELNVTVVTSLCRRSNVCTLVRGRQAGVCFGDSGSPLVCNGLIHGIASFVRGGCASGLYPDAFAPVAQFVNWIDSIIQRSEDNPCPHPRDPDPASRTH
Kind of data set: Inhibition of human neutrophil elastase using N-(OMe-succinyl)-Ala-Ala-Pro-Val-p-nitroanilide as substrate incubated for 15 mins followed by substrate addition and measured for every 30 sec for 30 mins by spectrophotometry.

In data set [1] the test system is BEAS-2B. Kind of data set: Cytoprotective activity in human BEAS2B cells assessed as reduction in HNE-induced cell death incubated for 24 hrs by MTT assay. The class given is functional, cell-based. In outline:
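BEAS-2B bronchial epithelial cells were cotreated with compound and 100 nM HNE for 24 h, and viability was read with MTT reagent.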
(In general: Tetrazolium dyes change colour on reduction, which living cells bring about.)

Data set [2] relates to BEAS-2B. Nature of the data set: Upregulation of IL-1beta in human BEAS2B cells incubated for 3 hrs by RT-qPCR analysis. (In qPCR the cycle at which signal appears reflects the starting amount.)
A short description of data set [3]: Metabolic stability in human liver microsome assessed as half life at 200 uM in presence of NADPH incubated for 24 hrs by HPLC-MS analysis. The class given is ADME. To be noted: liver microsomes.
The nature of data set [4]: Metabolic stability in human liver microsomes at 200 uM incubated for 24 hrs by HPLC-MS analysis. The class given is ADME, Microsome. In a few lines: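 Compound was incubated with pooled human liver microsomes without NADPH for up to 24 h to assess NADPH-independent metabolism; mean ± SD, n = 3.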
(Microsomes from liver hold many membrane-bound enzymes, among them those of drug oxidation.)

Data set [5] can be described thus: Stability in human serum at 200 uM incubated for 24 hrs by HPLC-MS analysis. The class given is ADME, cell-free. In a few lines: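 Compound was incubated in human serum at 37 °C and followed over 24 h.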

The source made the active and inactive calls. The rule behind the calls is not given here.

One may read the IC50 as the concentration that gives 50% inhibition. Read a low IC50 as higher potency. One may read the EC50 as the concentration giving half of the maximal effect. The half-life is how long it takes for the measured level to halve.

Turning to `C/C=C1\NC(=O)[C@@H](NC(C)=O)[C@@H](C)OC(=O)[C@H](C(C)C)NC(=O)[C@H](Cc2ccc(O)cc2)N(C)C(=O)[C@H](Cc2ccccc2)N2C(=O)[C@H](CC[C@H]2O)NC1=O`, inhibition at Neutrophil elastase was half-maximal at 10 µM (IC50).
On the same count and under the same terms, the figure for `C/C=C1\NC(=O)[C@@H](NC(=O)OC(C)(C)C)[C@@H](C)OC(=O)[C@H](C(C)C)NC(=O)[C@H](Cc2ccc(O)cc2)N(C)C(=O)[C@H](Cc2ccccc2)N2C(=O)[C@H](CC[C@H]2O)NC1=O` is more than 10 µM.
For the molecule `C/C=C1\NC(=O)[C@@H](NC(=O)[C@H](CCC(N)=O)NC(=O)CC2CCCCC2)[C@@H](C)OC(=O)[C@H](C(C)C)NC(=O)[C@H](Cc2ccc(O)cc2)N(C)C(=O)[C@H](Cc2ccccc2)N2C(=O)[C@H](CC[C@H]2O)NC1=O`, it took 0.103 µM to reach half-maximal inhibition on Neutrophil elastase (IC50). In addition, the EC50 with BEAS-2B [1] turned out to be 0.091 µM. In the data set on BEAS-2B [2], the outcome was Active.
On to `C/C=C1\NC(=O)[C@@H](NC(=O)[C@H](CCC(N)=O)NC(=O)CCCCC)[C@@H](C)OC(=O)[C@H](C(C)C)NC(=O)[C@H](Cc2ccc(O)cc2)N(C)C(=O)[C@H](Cc2ccccc2)N2C(=O)[C@H](CC[C@H]2O)NC1=O` [LYNGBYASTATIN 7], for which the half-life at 200 µM in data set [3] was 2 h. In addition, the Stability result in data set [4] and in data set [5] was “Stable” each time. The EC50 in the data set on BEAS-2B [1] came out at 0.02 µM. Moreover, the outcome in the data set on BEAS-2B [2] was Active.
At Neutrophil elastase, `C/C=C1\NC(=O)[C@@H](NC(=O)[C@H](CCC(N)=O)NC(=O)CN2CCOCC2)[C@@H](C)OC(=O)[C@H](C(C)C)NC(=O)[C@H](Cc2ccc(O)cc2)N(C)C(=O)[C@H](Cc2ccccc2)N2C(=O)[C@H](CC[C@H]2O)NC1=O` displayed a half-maximal inhibitory concentration (IC50) of 0.197 µM. In addition, in the data set on BEAS-2B [1], the EC50 was found to be 0.185 µM. In the data set with BEAS-2B [2], the outcome was inactive.

Source of the values: ChEMBL document CHEMBL4342506 (ACS Med Chem Lett, 2020).
